Assay [1] deals with Sigma non-opioid intracellular receptor 1 (Rattus norvegicus, UniProt Q9R0C9). In words: Displacement of [3H](+)-pentazocine from sigma 1 opioid receptor in rat brain cerebellum. The assay is classed as tissue-based. An outline of the steps:
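σ1 radioligand binding with 5 nM [3H](+)-pentazocine in 50 mM Tris–HCl, pH 8.0. Nonspecific binding defined with 10 µM haloperidol. Test ligand at twelve concentrations, 120 min at 25 °C.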

Assay [2] in a line: Displacement of [3H]ditolylguanidine from sigma 2 opioid receptor in rat brain cerebellum. The assay is classed as tissue-based. An outline of the steps:
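σ2 sites labeled with 3 nM [3H]di-o-tolylguanidine, with 300 nM (+)-pentazocine present to mask σ1, in 50 mM Tris–HCl, pH 8.0. Nonspecific binding taken with 10 µM haloperidol. Twelve test-ligand concentrations, incubated 120 min at 25 °C.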

The species named for another assay is Rattus norvegicus. The assay is described as follows: Selectivity ratio of Ki for rat sigma 2 opioid receptor to Ki for rat sigma 1 opioid receptor.
Assay [3] has as its target Delta-type opioid receptor (Homo sapiens, UniProt P41143). The assay is described as follows: Binding affinity to delta opioid receptor.
Another assay deals with Mu-type opioid receptor (Homo sapiens, UniProt P35372). The assay is described as follows: Binding affinity to mu opioid receptor.
Sequence of Mu-type opioid receptor (P35372 whole entry): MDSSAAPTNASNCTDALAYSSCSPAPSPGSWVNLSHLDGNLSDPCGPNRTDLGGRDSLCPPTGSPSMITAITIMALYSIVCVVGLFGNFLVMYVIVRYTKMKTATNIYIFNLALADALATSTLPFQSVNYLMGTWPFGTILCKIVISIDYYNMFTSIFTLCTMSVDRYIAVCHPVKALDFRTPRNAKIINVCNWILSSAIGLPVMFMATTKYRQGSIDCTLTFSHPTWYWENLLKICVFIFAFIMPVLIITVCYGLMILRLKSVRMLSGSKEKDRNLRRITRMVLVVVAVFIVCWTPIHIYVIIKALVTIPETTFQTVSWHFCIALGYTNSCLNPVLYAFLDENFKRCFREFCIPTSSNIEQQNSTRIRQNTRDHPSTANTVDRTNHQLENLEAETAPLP
For assay [4], the target named is Kappa-type opioid receptor (Homo sapiens, UniProt P41145). The assay is described as follows: Binding affinity to kappa opioid receptor.
Sequence of Kappa-type opioid receptor (P41145 whole entry): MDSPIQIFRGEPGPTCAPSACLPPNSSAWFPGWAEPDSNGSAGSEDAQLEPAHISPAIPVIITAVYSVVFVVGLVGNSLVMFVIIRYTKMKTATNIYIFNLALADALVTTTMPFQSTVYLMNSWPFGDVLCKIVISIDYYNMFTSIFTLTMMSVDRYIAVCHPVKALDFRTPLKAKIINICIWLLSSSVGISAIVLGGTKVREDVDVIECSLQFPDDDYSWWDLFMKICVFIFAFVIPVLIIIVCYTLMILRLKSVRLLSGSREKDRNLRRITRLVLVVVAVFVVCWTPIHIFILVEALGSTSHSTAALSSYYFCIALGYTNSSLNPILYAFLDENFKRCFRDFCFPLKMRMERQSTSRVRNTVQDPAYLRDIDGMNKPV

Bounds are passed on as bounds.

Sequence of Sigma non-opioid intracellular receptor 1 (Q9R0C9 whole entry): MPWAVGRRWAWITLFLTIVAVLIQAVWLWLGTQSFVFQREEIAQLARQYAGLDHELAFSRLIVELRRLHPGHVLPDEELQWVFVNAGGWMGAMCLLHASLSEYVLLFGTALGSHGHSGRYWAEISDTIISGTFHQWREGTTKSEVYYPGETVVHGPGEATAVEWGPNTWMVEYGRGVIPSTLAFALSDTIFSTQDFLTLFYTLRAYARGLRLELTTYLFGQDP
Sequence of Delta-type opioid receptor (P41143 whole entry): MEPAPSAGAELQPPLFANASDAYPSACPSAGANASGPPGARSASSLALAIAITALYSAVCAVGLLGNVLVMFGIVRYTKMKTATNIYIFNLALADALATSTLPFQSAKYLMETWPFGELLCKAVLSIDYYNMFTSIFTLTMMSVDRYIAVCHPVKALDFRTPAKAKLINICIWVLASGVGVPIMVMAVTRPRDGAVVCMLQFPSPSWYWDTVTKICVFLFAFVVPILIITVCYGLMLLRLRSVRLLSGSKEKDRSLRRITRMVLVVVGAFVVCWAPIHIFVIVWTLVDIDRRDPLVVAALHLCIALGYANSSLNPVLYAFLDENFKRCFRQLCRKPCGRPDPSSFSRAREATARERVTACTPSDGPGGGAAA

Regarding `c1ccc(CCN2CCCCC2)cc1` [1-PHENETHYLPIPERIDINE], the Ki in assay [1] was 30 nM; in assay [2], 138 nM. For the same compound, the Ratio Ki in the assay listed under Rattus norvegicus came to 5.

As for `N#CC1(c2ccccc2)CCN(Cc2ccccc2)CC1`, the inhibition constant Ki is 0.41 nM in assay [1]; above 10000 nM in assay [3]; 657 nM in assay [2]; 5900 nM on Mu-type opioid receptor; above 10000 nM in assay [4]. In addition, the Ratio Ki in the assay filed under Rattus norvegicus came to 1600.

As for `C=CCN1CCC(C#N)(c2ccccc2)CC1`, the Ki in assay [1] is 2.2 nM; in assay [3], above 10000 nM; in assay [2], 662 nM; at Mu-type opioid receptor, above 10000 nM; in assay [4] it was above 10000 nM. Besides, the Ratio Ki in the assay listed under Rattus norvegicus is 300.

In the case of `N#CC1(c2ccccc2)CCN(CCc2ccccc2)CC1`, the Ki was determined as 3.3 nM in assay [1] and 118 nM in assay [2]. The Ratio Ki in the assay filed under Rattus norvegicus was 36.

Regarding `c1ccc(CCN2CCN(c3ccccn3)CC2)cc1`, the values for the Ki in assay [1] and in assay [2] were 322 nM and 170 nM, respectively. In the assay filed under Rattus norvegicus, the Ratio Ki was 0.53.

For the compound `CC(C)CN1CCC(C#N)(c2ccccc2)CC1`, the Ki worked out at 0.35 nM in assay [1] and 63 nM in assay [2]. For the same compound, the Ratio Ki in the assay filed under Rattus norvegicus is 180.

As to `CN1CCC(C#N)(c2ccccc2)CC1`, the Ki in assay [1] is 113 nM; in assay [3], above 10000 nM; in assay [2], 2140 nM; at Mu-type opioid receptor, above 10000 nM; in assay [4], above 10000 nM. For the same compound, the Ratio Ki in the assay listed under Rattus norvegicus was 19.

For the compound `N#CC1(c2ccccc2)CCN(CCCCc2ccccc2)CC1`, the Ki in assay [1] was 49 nM; in assay [3] it was above 10000 nM; in assay [2] it was 1310 nM; on Mu-type opioid receptor, 9800 nM; in assay [4], above 10000 nM. Besides, in the assay listed under Rattus norvegicus, the Ratio Ki came out at 27.

Consider `N#CC1(c2ccccc2)CCN(CCCc2ccccc2)CC1`, for which the figures for the Ki in assay [1] and in assay [2] were 0.38 nM and 46 nM, respectively. Further, in the assay filed under Rattus norvegicus, the Ratio Ki is 120.

As for `C=C(C)CN1CCC(C#N)(c2ccccc2)CC1`, the Ki in assay [1] is 3.7 nM; in assay [3] it was 5000 nM; in assay [2], 482 nM; on Mu-type opioid receptor it was above 10000 nM; in assay [4], above 10000 nM. In the assay filed under Rattus norvegicus, the Ratio Ki came to 130.

Regarding `CCCN1CCC(C#N)(c2ccccc2)CC1`, the Ki in assay [1] is 1.7 nM; in assay [2] it was 143 nM. For the same compound, the Ratio Ki in the assay filed under Rattus norvegicus came out at 84.
